Measured values: paper PMC3914721 (Biochemistry, 2013)
Where “and” joins values, the source holds several entries; their conditions need not be identical. Equal entries are not always repeated. Where two headings read alike, the source gives them in different places.

Experiments:
Ms sGC β1(1–380) = molecular target: T1, Ms sGC β1(1–380) (Manduca sexta, UniProt O77106); assay: CO titration monitoring the CO-bound Soret band; type: binding; conditions: for Kd: read-out: Kd^CO
T1 sequence (O77106 1-380): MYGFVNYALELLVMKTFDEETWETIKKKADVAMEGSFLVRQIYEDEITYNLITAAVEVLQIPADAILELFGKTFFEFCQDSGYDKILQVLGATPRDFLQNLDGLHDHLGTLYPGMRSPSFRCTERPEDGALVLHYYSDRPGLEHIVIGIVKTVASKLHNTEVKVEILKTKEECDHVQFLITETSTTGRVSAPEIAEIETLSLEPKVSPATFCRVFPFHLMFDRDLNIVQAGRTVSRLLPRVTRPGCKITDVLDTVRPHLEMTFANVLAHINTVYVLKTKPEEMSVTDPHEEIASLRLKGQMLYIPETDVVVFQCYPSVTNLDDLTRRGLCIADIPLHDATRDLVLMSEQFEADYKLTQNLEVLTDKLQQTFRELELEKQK
Outline: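 Ms β1(1–380) was expressed in E. coli Rosetta pLysS with 25 μM δ-aminolevulinic acid. It was purified by anion exchange, Ni-NTA (EDTA elution) and S200 gel filtration, where it ran as a monomer, then prepared in Ar-purged buffer with excess dithionite. CO from a saturated solution was titrated into a septum-capped 10 cm cuvette, the CO-bound Soret band was followed, and data were fit to a single-site saturation model.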

Ms sGC-NT19 = conditions: read-out: Kd^CO; no stimulator; ref 43; cited from earlier work
Ms sGC-NT2 = conditions: read-out: Kd^CO, no stimulator, cited from earlier work
Bt sGC (full length) [1] = conditions: read-out: Kd^CO, no stimulator, cited from earlier work
Bt sGC β1(1–359) = molecular target: T2, Bt sGC β1(1–359) (Bos taurus, UniProt P16068); assay: CO titration monitoring the CO-bound Soret band; type: binding, Bos taurus (bovine); conditions: read-out: Kd^CO; no stimulator; 1 μM protein
T2 sequence (P16068 1-359): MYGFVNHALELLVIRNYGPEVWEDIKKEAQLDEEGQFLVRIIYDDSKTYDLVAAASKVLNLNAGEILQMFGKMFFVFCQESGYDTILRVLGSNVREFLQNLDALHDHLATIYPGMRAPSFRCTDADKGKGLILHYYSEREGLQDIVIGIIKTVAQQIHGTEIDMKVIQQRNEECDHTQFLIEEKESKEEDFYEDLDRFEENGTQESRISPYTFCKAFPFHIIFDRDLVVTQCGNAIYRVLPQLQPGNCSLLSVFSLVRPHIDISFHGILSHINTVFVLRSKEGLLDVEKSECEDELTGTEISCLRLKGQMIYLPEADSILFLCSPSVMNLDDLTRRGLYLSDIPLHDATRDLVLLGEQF
Outline: (§1)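 CO from a saturated solution was added by gas-tight syringe to protein in septum-capped 1 or 10 cm cuvettes. The appearance of the CO-bound Soret absorption band was followed, and data were fit to a single-site saturation ligand-binding model.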

Bt sGC β1(1–197) = molecular target: T3, Bt sGC β1(1–197) (Bos taurus, UniProt P16068); assay: CO titration monitoring the CO-bound Soret band; type: binding, Bos taurus (bovine)
T3 sequence (P16068 1-197): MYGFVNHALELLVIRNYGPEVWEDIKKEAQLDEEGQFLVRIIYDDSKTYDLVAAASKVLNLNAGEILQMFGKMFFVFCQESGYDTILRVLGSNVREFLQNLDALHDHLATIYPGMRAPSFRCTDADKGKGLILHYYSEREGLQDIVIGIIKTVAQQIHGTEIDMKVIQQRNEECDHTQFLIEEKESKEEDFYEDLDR
Outline: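 Bovine β1 H-NOX construct was expressed in E. coli BL21(DE3)pRIPL with δ-aminolevulinic acid and ferric citrate. It was purified by Q-FF, S75 and second Q-FF chromatography and prepared in Ar-purged buffer with excess dithionite. CO from a saturated solution was titrated by gas-tight syringe into the septum-capped cuvette while the CO-bound Soret band was followed. Data were fit to a single-site saturation model.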

Ms sGC-NT13 [2] = molecular target: T4, Ms sGC-NT13 (Manduca sexta, UniProt O77106); assay: CO titration monitoring the CO-bound Soret band; type: binding; conditions: for Kd^CO/Kd^CO′ cooperativity factor: ratio of CO dissociation constants without and with compound
Outline: (§2)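 CO titrations were run at room temperature in 50 mM potassium phosphate pH 7.4, 100 mM KCl, 5% glycerol, at several YC-1 concentrations (0–50 μM). NT21 used a 10 cm cuvette with 0.1 μM protein; NT13 used a 1 cm cuvette with 1 μM protein. A four-state cooperative model was globally fit to normalized absorbance changes at 423 and 433 nm, giving Ka^CO, Ka^YC-1 and Kint. Kd^CO′ is the inverse of Ka^CO·Kint.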

Hs sGC (full length) = conditions: read-out: Kd^CO; no stimulator; ref 77; cited from earlier work
[3] = molecular target: heterodimeric sGC proteins; assay: CO binding to heterodimeric sGC proteins, summary over constructs; set-up: species or system Manduca sexta; conditions: read-out: Kd^CO, range over heterodimeric proteins; absence of YC-1
Outline: as §1

Ms sGC-NT21 [4] = molecular target: T5, Ms sGC-NT21 (Manduca sexta, UniProt O77106); assay: CO titration monitoring the CO-bound Soret band; type: binding; conditions: for Kd^CO/Kd^CO′ cooperativity factor: ratio of CO dissociation constants without and with compound
Outline: as §2

[5] = system: pre-constricted aortic rings; conditions: read-out: EC50 to stimulate sGC in pre-constricted aortic rings; cited from earlier work
Ms sGC-NT13 [6] = molecular target: T4, Ms sGC-NT13; type: binding
Ms sGC-NT21 [7] = molecular target: T5, Ms sGC-NT21; type: binding; conditions: for Kint (CO) cooperativity factor: from global fitting
Ms sGC-NT21-CO = Ms sGC-NT21-CO (Manduca sexta, UniProt O77106); assay: Soret band shift titration of CO-saturated protein; type: binding
Ms sGC-NT13-CO = Ms sGC-NT13-CO (Manduca sexta, UniProt O77106); assay: Soret band shift titration of CO-saturated protein; type: binding
Ms sGC-NT = Ms sGC-NT (Manduca sexta, UniProt O77106); assay: Stimulator binding to Ms sGC-NT constructs, summary over constructs and methods; conditions: for Effect of α1 H-NOX removal on stimulator binding (Ms sGC-NT21 vs Ms sGC-NT13): unliganded proteins
sGC = conditions: cited from earlier work
Ms sGC β1 (1–380) = assay: Soret band shift on YC-1 addition; type: binding, Manduca sexta; conditions: CO-saturated protein
Bt sGC (full length) [8] = conditions: read-out: Kd^YC-1′, +CO; measured in the presence of GTP; cited from earlier work
β1 PAS domain = assay: Fluorescence anisotropy of YC-1; type: binding, Manduca sexta; conditions: 2 μM YC-1, 20 °C; likely non-specific
lysozyme = assay: Fluorescence anisotropy of YC-1; type: binding; conditions: 2 μM YC-1, 20 °C
Ms sGC α1 PAS = molecular target: T6, Ms sGC α1 PAS (Manduca sexta, UniProt O77105); assay: Fluorescence anisotropy of YC-1; type: binding
T6 sequence (O77105 279-404): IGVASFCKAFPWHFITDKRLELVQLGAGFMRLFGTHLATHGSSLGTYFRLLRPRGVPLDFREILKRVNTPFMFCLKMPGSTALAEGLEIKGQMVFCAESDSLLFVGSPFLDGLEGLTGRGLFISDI

## [C-]#[O+] [CO]
Ms sGC β1(1–380); absence of the alpha chain
  Kd: ~200 nM
Ms sGC β1(1–380); no stimulator, 10 cm cuvette, 0.1 μM protein
  Kd: ~200 nM and 200 nM
Ms sGC β1(1–380); vs heterodimeric Ms sGC
  Fold enhancement of CO binding on complete removal of the α1 chain: 265 fold
Ms sGC-NT19
  Kd: 50000 ± 3000 nM
Ms sGC-NT2; ref 33
  Kd: 77000 ± 7000 nM
Ms sGC-NT2; ref 43
  Kd: 90000 ± 9000 nM
Bt sGC (full length) [1]; ref 51
  Kd: 127000 nM
Bt sGC (full length) [1]; ref 76
  Kd: 97000 nM
Bt sGC β1(1–359)
  Kd: 15000 ± 4000 nM
Bt sGC β1(1–197)
  Fold less tight CO binding than Ms sGC β1(1–380): ~ 8 fold
Bt sGC β1(1–197); read-out: Kd^CO, no stimulator, 1 cm cuvette, 0.5 μM protein
  Kd: 1600 ± 200 nM
Ms sGC-NT13 [2]; read-out: Kd^CO, no stimulator, 1 μM protein
  Kd: 53000 ± 4000 nM
Hs sGC (full length)
  Kd: 260000 nM
[3]
  Kd: 50000 to 100000 nM and 50000 to 90000 nM
Ms sGC-NT21 [4]; read-out: Kd^CO, no stimulator, 10 cm cuvette, 0.1 μM protein
  Kd: 2200 ± 200 nM
Ms sGC-NT21 [4]; removal of the α1 H-NOX domain
  Fold tighter CO binding than Ms sGC proteins containing the α1 H-NOX domain: 20–40 fold and 24 fold

## Nc1nc(-c2nn(Cc3ccccc3F)c3ncccc23)ncc1C1CC1 [BAY 41–2272]
[5]
  EC50: 300 nM
Aqueous solubility
  Solubility in aqueous buffer: poor solubility
Ms sGC-NT13 [6]; Kd^BAY, −NO/CO, estimated assuming linked equilibria: (Kd^CO/Kd^CO′) Kd^BAY′
  Kd: 17000 ± 3000 nM
Ms sGC-NT21 [7]
  Kd: 30 ± 10 nM
  Kint (CO) cooperativity factor: 58 ± 7
Ms sGC-NT21-CO
  Kd: 90 ± 20 nM
Ms sGC-NT13-CO
  Kd: 80 ± 10 nM
Ms sGC-NT13 [2]
  Kd^CO/Kd^CO′ cooperativity factor: 212 ± 23
Ms sGC-NT
  Effect of α1 H-NOX removal on stimulator binding (Ms sGC-NT21 vs Ms sGC-NT13): ~ 9 fold
Ms sGC-NT21 [4]
  Kd^CO/Kd^CO′ cooperativity factor: 31 ± 5

## OCc1ccc(-c2nn(Cc3ccccc3)c3ccccc23)o1 [YC-1]
Ms sGC β1(1–380); any of the constructs missing the α1 chain
  Kint, cooperativity in CO binding: ~ 1
sGC; in the absence of NO
  Stimulation of sGC: two- to four-fold
sGC; synergistically with CO or NO
  Activation of sGC: several hundred fold
Aqueous solubility
  Solubility in aqueous buffer: poor solubility
Ms sGC-NT13 [6]; from global fitting
  Kint (CO) cooperativity factor: 19 and 19 ± 2
Ms sGC β1 (1–380)
  Shift in Soret band maxima upon YC-1 binding: not observed
Ms sGC-NT21 [7]
  Kint (CO) cooperativity factor: 14 and 13.8 ± 0.3
Ms sGC-NT21-CO
  Kd: 600 ± 100 nM
Ms sGC-NT13-CO
  Kd: 800 ± 100 nM
Bt sGC (full length) [8]
  Kd: ~8000 nM
β1 PAS domain
  Binding of YC-1 by fluorescence anisotropy: weak signal
Ms sGC-NT13 [2]
  Kd^CO/Kd^CO′ cooperativity factor: 19 ± 3
Ms sGC-NT; Kd, CO complexes (presence of CO), over constructs, Ms sGC-NT13 and Ms sGC-NT21
  Kd: 600 to 1100 nM and ~1000 nM
Ms sGC-NT
  Effect of α1 H-NOX removal on stimulator binding (Ms sGC-NT21 vs Ms sGC-NT13): ~ 2 fold
lysozyme
  Binding of YC-1 by fluorescence anisotropy: not for lysozyme
Ms sGC-NT21 [4]; 50 μM YC-1
  Tightening of the CO dissociation constant upon YC-1 binding: 10 fold
Ms sGC-NT21 [4]
  Kd^CO/Kd^CO′ cooperativity factor: 11 ± 1
Ms sGC α1 PAS
  Kd: > 100000 nM
